Experimental data as given in ChEMBL document CHEMBL2146397, “The Substrate-Activity-Screening methodology applied to receptor tyrosine kinases: a proof-of-concept study” (Eur J Med Chem, 2012).
Square brackets hold non-standard residues; d marks the D form. Peptide text beside a SMILES is read from it. Trp(6-Cl) = N[C@@H](Cc1c[nH]c2cc(Cl)ccc12)C(=O)O; 3Pal = N[C@@H](Cc1cccnc1)C(=O)O

Molecular target: Insulin-like growth factor 1 receptor (Homo sapiens, UniProt P08069)
Assay: Activity at pre-activated human GST-His6-tagged IGF-1R expressed in Sf9 cells assessed as initial phosphorylation rate at 10 uM measured every 2 mins for 60 mins by Michaelis-Menten constant based ADP Quest assay
How it was run: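 Reaction buffer was the same plus 0.1 mg/mL BSA, with kinase, peptide substrate and detection reagents. Started with ATP; fluorescence read every 2 min for 60 min; 3 independent experiments.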

Insulin-like growth factor 1 receptor, sequence (P08069 31-736 limits assumed): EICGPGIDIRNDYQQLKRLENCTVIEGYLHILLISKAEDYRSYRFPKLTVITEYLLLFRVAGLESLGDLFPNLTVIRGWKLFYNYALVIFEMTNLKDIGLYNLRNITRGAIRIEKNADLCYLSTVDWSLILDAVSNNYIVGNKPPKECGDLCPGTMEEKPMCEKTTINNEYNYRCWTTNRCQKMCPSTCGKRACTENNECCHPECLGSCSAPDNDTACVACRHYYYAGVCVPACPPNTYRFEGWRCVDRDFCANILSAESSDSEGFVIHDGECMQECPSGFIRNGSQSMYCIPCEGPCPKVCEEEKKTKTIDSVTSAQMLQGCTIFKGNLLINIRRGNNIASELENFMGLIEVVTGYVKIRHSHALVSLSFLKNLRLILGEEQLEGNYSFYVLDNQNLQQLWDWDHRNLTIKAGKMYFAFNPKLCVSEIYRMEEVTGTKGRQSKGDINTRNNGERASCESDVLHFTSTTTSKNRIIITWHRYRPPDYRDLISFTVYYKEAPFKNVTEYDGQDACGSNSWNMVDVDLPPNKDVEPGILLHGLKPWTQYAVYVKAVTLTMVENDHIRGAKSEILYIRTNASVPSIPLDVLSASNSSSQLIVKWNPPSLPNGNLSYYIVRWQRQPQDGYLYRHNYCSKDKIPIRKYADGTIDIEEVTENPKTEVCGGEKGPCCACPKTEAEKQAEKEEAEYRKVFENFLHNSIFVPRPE
Insulin-like growth factor 1 receptor, sequence (P08069 741-1367 limits assumed): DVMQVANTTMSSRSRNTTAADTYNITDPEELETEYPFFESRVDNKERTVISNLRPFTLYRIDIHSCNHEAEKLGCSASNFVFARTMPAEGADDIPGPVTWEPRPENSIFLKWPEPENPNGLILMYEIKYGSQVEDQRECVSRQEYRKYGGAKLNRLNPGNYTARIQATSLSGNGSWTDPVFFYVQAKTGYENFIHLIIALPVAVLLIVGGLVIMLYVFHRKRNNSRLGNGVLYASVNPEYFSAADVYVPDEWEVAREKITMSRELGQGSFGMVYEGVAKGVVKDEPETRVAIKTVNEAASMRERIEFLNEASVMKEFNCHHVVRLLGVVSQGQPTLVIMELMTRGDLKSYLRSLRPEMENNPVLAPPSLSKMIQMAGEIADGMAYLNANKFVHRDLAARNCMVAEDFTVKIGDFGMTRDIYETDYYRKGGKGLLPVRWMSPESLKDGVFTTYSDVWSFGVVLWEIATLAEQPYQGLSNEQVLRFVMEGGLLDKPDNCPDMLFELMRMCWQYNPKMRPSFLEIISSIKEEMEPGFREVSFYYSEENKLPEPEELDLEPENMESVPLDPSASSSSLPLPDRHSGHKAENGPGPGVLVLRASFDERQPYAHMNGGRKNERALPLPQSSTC

SMILES	Activity
CNC(=O)[C@@H](Cc1c[nH]c2ccccc12)NC(=O)CNC(=O)[C@H](Cc1ccccc1)NC(=O)[C@H](Cc1ccc(O)cc1)NC(=O)[C@H](CC(=O)O)NC(C)=O	0.09 nM/s
CNC(=O)[C@@H](Cc1c[nH]c2ccccc12)NC(=O)[C@H](CCC(=O)O)NC(=O)[C@H](Cc1ccccc1)NC(=O)[C@H](Cc1ccc(O)cc1)NC(=O)[C@H](CC(=O)O)NC(C)=O	0.28 nM/s
CNC(=O)[C@@H](Cc1c[nH]c2ccccc12)NC(=O)[C@H](CCC(=O)O)NC(=O)[C@H](Cc1ccccc1)NC(=O)[C@H](Cc1ccc(O)cc1)NC(=O)[C@H]1CCCC[C@@H]1C(=O)O	0.51 nM/s
CNC(=O)[C@H](Cc1c[nH]c2ccccc12)NC(=O)CNC(=O)[C@H](Cc1ccccc1)NC(=O)[C@H](Cc1ccc(O)cc1)NC(=O)[C@H](CC(=O)O)NC(C)=O	1.7 nM/s
CNC(=O)[C@H](Cc1c[nH]c2ccccc12)NC(=O)[C@H](CCC(=O)O)NC(=O)[C@H](Cc1ccccc1)NC(=O)[C@H](Cc1ccc(O)cc1)NC(=O)[C@@H]1CCCC[C@@H]1C(=O)O	4.6 nM/s
CNC(=O)[C@H](Cc1c[nH]c2ccccc12)NC(=O)[C@H](CCC(=O)O)NC(=O)[C@H](Cc1ccccc1)NC(=O)[C@H](Cc1ccc(O)cc1)NC(=O)[C@@H]1CCCC[C@H]1C(=O)O	1.1 nM/s
CNC(=O)[C@H](Cc1c[nH]c2ccccc12)NC(=O)[C@H](CCC(=O)O)NC(=O)[C@H](Cc1ccccc1)NC(=O)[C@H](Cc1ccc(O)cc1)NC(=O)[C@H](CC(=O)O)NC(C)=O	6.2 nM/s
CNC(=O)[C@H](Cc1c[nH]c2ccccc12)NC(=O)[C@H](CCC(=O)O)NC(=O)[C@H](Cc1ccccc1)NC(=O)[C@H](Cc1ccc(O)cc1)NC(=O)[C@H](CCC(=O)O)NC(C)=O	2.5 nM/s
CNC(=O)[C@H](Cc1c[nH]c2ccccc12)NC(=O)[C@H](CCC(=O)O)NC(=O)[C@H](Cc1ccccc1)NC(=O)[C@H](Cc1ccc(O)cc1)NC(=O)[C@H]1CCCC[C@@H]1C(=O)O	10.9 nM/s
CNC(=O)[C@H](Cc1c[nH]c2cc(Cl)ccc12)NC(=O)[C@H](CCC(=O)O)NC(=O)[C@H](Cc1ccccc1)NC(=O)[C@H](Cc1ccc(O)cc1)NC(=O)[C@H](Cc1cccnc1)NC(C)=O (Ac-[3Pal]YFE[Trp(6-Cl)]-NHMe)	1 nM/s
CNC(=O)[C@H](Cc1ccccc1)NC(=O)[C@H](CCC(=O)O)NC(=O)[C@H](Cc1ccccc1)NC(=O)[C@H](Cc1ccc(O)cc1)NC(=O)C1CCC1C(=O)O (stereo partly specified) (HELM PEPTIDE1{[O=C(O)C1CCC1C(=O)[*:2]].Y.F.E.F.[CN[*:1]]}$$$$V2.0)	1.9 nM/s
CNC(=O)[C@H](Cc1c[nH]c2ccccc12)NC(=O)[C@H](CCC(=O)O)NC(=O)[C@H](Cc1ccccc1)NC(=O)[C@H](Cc1ccc(O)cc1)NC(=O)C1CCC1C(=O)O (stereo partly specified) (HELM PEPTIDE1{[O=C(O)C1CCC1C(=O)[*:2]].Y.F.E.W.[CN[*:1]]}$$$$V2.0)	4.3 nM/s
CNC(=O)[C@H](Cc1ccccc1)NC(=O)[C@H](CCC(=O)O)NC(=O)[C@H](Cc1ccccc1)NC(=O)[C@H](Cc1ccc(O)cc1)NC(=O)CCC(=O)O (HELM PEPTIDE1{[O=C(O)CCC(=O)[*:2]].Y.F.E.F.[CN[*:1]]}$$$$V2.0)	0.25 nM/s
CNC(=O)[C@H](Cc1c[nH]c2ccccc12)NC(=O)[C@H](CCC(=O)O)NC(=O)[C@H](Cc1ccccc1)NC(=O)[C@H](Cc1ccc(O)cc1)NC(=O)CCC(=O)O (HELM PEPTIDE1{[O=C(O)CCC(=O)[*:2]].Y.F.E.W.[CN[*:1]]}$$$$V2.0)	1.45 nM/s
CNC(=O)[C@H](Cc1ccccc1)NC(=O)[C@H](CCC(=O)O)NC(=O)[C@H](Cc1ccccc1)NC(=O)[C@H](Cc1ccc(O)cc1)NC(=O)[C@@H]1CCCC[C@H]1C(=O)O (HELM PEPTIDE1{[O=C(O)[C@@H]1CCCC[C@H]1C(=O)[*:2]].Y.F.E.F.[CN[*:1]]}$$$$V2.0)	0.17 nM/s
CNC(=O)[C@H](Cc1ccccc1)NC(=O)[C@H](CCC(=O)O)NC(=O)[C@H](Cc1ccccc1)NC(=O)[C@H](Cc1ccc(O)cc1)NC(=O)[C@@H]1CCC[C@H]1C(=O)O (HELM PEPTIDE1{[O=C(O)[C@@H]1CCC[C@H]1C(=O)[*:2]].Y.F.E.F.[CN[*:1]]}$$$$V2.0)	3.8 nM/s
